# Test results: article PMC7471432 (Acta Pharmacologica Sinica, 2020)
# Where two headings read alike, the source gives them in different places.
# How the values were obtained:
# [1] = tested on: cultured mouse hippocampal neurons; type: cell-based
# Procedure, shortened: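 Hippocampi from E18 C57BL/6 mouse embryos were digested with 3 mg/mL proteinase for 8 min at 32 °C, triturated, and plated on poly-D-lysine coverslips. Cells were switched to serum-free Neurobasal-A/B-27 after 6 h and recorded after 12 days. Whole-cell current-clamp used a KCl/EGTA pipette (pH 7.2) and perfused NaCl/HEPES bath (pH 7.4), at room temperature.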
# NaV currents = assay: NaV currents, whole-cell voltage-clamp, acutely isolated rat hippocampal neurons; type: cell-based
# CaV currents = assay: Total CaV currents, whole-cell voltage-clamp, rat hippocampal neurons; type: cell-based; details: read-out: IC50 on total CaV currents; holding −90 mV, test pulse 0 mV, n = 6
# Procedure, shortened: (§1)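 Rat hippocampal neurons were recorded in whole-cell voltage-clamp with a CsCl/TEA/5 mM MgATP internal (pH 7.2) and a bath containing 5 mM CaCl2 and 20 mM TEA-Cl (pH 7.4). Currents were evoked by steps from −90 mV to 0 mV at room temperature. Activation and inactivation curves were fitted with Boltzmann equations, and IC50 with a 3-parameter Hill equation.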
# HVA calcium currents = assay: High-voltage-activated; type: cell-based, rat; details: 10 µmol/L GM
# Procedure, shortened: as §1
# LVA calcium currents = assay: Low-voltage-activated; type: cell-based, rat; details: 10 µmol/L GM
# Procedure, shortened: as §1
# [2] = tested on: delayed rectifier potassium current (IK); assay: Delayed rectifier potassium current; type: cell-based, rat; details: read-out: IC50 on IK; n = 5
# Procedure, shortened: (§2)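 Rat hippocampal neurons were recorded in whole-cell voltage-clamp with a KCl/EGTA internal and a NaCl/KCl bath. Cells were held at −50 mV, prepulsed to −110 mV for 500 ms, then stepped from −110 to 40 mV. For IK, a 50 ms step to −50 mV removed IA, and amplitude was read at 300 ms. IA was read as peak. IC50 came from a 3-parameter Hill fit.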
# [3] = tested on: transient outward potassium current (IA); assay: Transient outward potassium current; type: cell-based, rat; details: read-out: IC50 on IA; n = 5
# Procedure, shortened: as §2
# human Kir2.1 channels = biological target: T1, human Kir2.1 channels (Homo sapiens, UniProt P63252); assay: Kir2.1 currents in HEK-293 cells stably expressing hKir2.1; type: cell-based
# T1 sequence (P63252 1-427): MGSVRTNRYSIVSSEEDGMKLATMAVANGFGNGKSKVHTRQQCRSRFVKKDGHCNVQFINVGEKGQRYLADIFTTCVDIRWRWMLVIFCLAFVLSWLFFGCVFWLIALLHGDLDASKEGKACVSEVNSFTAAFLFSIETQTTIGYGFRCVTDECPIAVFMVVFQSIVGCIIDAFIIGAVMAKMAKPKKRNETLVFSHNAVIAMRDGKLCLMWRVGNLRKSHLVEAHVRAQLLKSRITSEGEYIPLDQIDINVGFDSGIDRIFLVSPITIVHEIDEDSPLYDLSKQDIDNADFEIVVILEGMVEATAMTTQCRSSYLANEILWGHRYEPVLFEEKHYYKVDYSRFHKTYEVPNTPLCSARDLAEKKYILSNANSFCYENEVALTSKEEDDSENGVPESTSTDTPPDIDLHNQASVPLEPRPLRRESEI
# Procedure, shortened: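 HEK-293 cells stably expressing human Kir2.1 were held at −70 mV and given a 500 ms test pulse to −140 mV. The internal was 140 mM KCl with EGTA (pH 7.2) and the bath was NaCl/KCl (pH 7.4), at room temperature. Inhibition ratios are means ± SEM, compared with paired t test against control.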
# nACh receptors = assay: Acetylcholine-evoked currents, cultured rat hippocampal neurons; type: cell-based; details: 30 μmol/L GM
# Procedure, shortened: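 Cultured rat hippocampal neurons were held at −60 mV in whole-cell mode, and acetylcholine-evoked currents were recorded at room temperature with and without test compound. Concentration–response data (IDrug/IControl) were fitted to a 3-parameter Hill equation to obtain IC50. Data are means ± SEM.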
# GABA receptors = assay: GABA-induced currents, rat hippocampal neurons; type: cell-based; details: n = 4
# Procedure, shortened: (§3)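 Whole-cell recordings were made at room temperature from rat hippocampal neurons held at −60 mV. Currents were activated by applying the corresponding ligand under continuous bath perfusion. Signals were filtered at 2 kHz and digitized at 10 kHz. Data are means ± SEM, tested by paired two-tailed t test against control.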
# NMDA receptors = assay: NMDA-induced currents, rat hippocampal neurons; type: cell-based; details: n = 4
# Procedure, shortened: as §3
# AMPA receptors = assay: AMPA-induced currents, rat hippocampal neurons; type: cell-based; details: n = 4
# Procedure, shortened: as §3
# KA receptors = assay: KA-induced currents, rat hippocampal neurons; type: cell-based; details: n = 4
# Procedure, shortened: as §3
# [4] = tested on: MES-induced seizure model mice; assay: MES-induced seizure assay; type: in vivo, mouse; details: oral
# [5] = tested on: 6-Hz-induced seizure model mice; assay: 6-Hz corneal kindling epilepsy test; type: in vivo, mouse; details: 100 mg/kg; GM oral 60 min prior to stimulation; 32 mA
# [6] = tested on: isolated rat aorta strips; details: 10 µmol/L GM; cited from earlier work
compound,measurement,setting,value
Geissoschizine methyl ether [GM],resting membrane potential after GM perfusion,[1],did not change
same,inhibition ratio of firing frequency,"[1]; 1 μmol/L GM, n = 6",45.3% ± 3.7%
same,inhibition ratio of firing frequency,"[1]; 3 μmol/L GM, n = 6",49.6% ± 5.1%
same,reduction of action potential amplitude,"[1]; 3 μmol/L GM, n = 6",9.5% ± 1.8%
same,inhibition ratio of firing frequency,"[1]; 10 μmol/L GM, n = 6",82.3% ± 1.1%
same,reduction of action potential amplitude,"[1]; 10 μmol/L GM, n = 6",20.9% ± 3.2%
same,half-width of the action potential,"[1]; 10 μmol/L GM, control 2.0 ± 0.2 ms, n = 6",2.7 ± 0.4 ms
same,inhibition ratio of firing frequency,"[1]; 30 μmol/L GM, n = 6",97.8% ± 0.5%
same,reduction of action potential amplitude,"[1]; 30 μmol/L GM, n = 6",100.0%
same,half-activation voltage of NaV currents,"NaV currents; 10 µmol/L GM, control −45.1 ± 1.0 mV",−42.7 ± 0.8 mV
same,V1/2 of steady-state inactivation of NaV currents,"NaV currents; 10 µmol/L GM, control −54.4 ± 0.5 mV",−61.4 ± 0.6 mV
same,IC50,"NaV currents; read-out: IC50 on NaV currents, holding −90 mV, test pulse −20 mV, n = 7",10.2 µM
same,IC50,CaV currents,13.3 µM
same,change of activation curve of HVA currents,HVA calcium currents,did not exhibit a remarkable change
same,reduction of HVA currents,"HVA calcium currents; elicited at 0 mV, n = 7",28.5% ± 10.9%
same,shift in inactivation curve of HVA currents,HVA calcium currents; n = 9,No significant shift
same,change of activation curve of LVA currents,LVA calcium currents,did not exhibit a remarkable change
same,reduction of LVA currents,"LVA calcium currents; elicited at 0 mV, n = 7",48.4% ± 6.9%
same,effect on LVA current inactivation,LVA calcium currents; n = 5,lack of an effect
same,IC50,[2],1.6 µM
same,IC50,[3],50 µM
same,inhibition ratio of Kir2.1 currents,"human Kir2.1 channels; 10 µmol/L GM, n = 5",1.3% ± 2.2%
same,inhibition ratio of Kir2.1 currents,"human Kir2.1 channels; 30 µmol/L GM, n = 7",3.8% ± 1.5%
same,inhibition ratio of Kir2.1 currents,"human Kir2.1 channels; 100 µmol/L GM, n = 10",13.9% ± 2.2%
same,inhibition of acetylcholine-evoked currents,nACh receptors,completely inhibited
same,change of GABA receptor-mediated currents,GABA receptors; 30 µmol/L GM,No remarkable changes
same,modulation of GABA receptor-mediated currents,GABA receptors; 100 µmol/L GM,very weak
same,change of NMDA (glutamate) receptor-mediated currents,NMDA receptors; 30 µmol/L GM,No remarkable changes
same,modulation of NMDA (glutamate) receptor-mediated currents,NMDA receptors; 100 µmol/L GM,very weak
same,change of AMPA (glutamate) receptor-mediated currents,AMPA receptors; 30 µmol/L GM,No remarkable changes
same,modulation of AMPA (glutamate) receptor-mediated currents,AMPA receptors; 100 µmol/L GM,very weak
same,change of KA (glutamate) receptor-mediated currents,KA receptors; 30 µmol/L GM,No remarkable changes
same,modulation of KA (glutamate) receptor-mediated currents,KA receptors; 100 µmol/L GM,very weak
same,ED50 for protection against MES,[4],78.9 (60.3–103.3) mg/kg
same,Protection rate (%),[5],70%
same,effect on Bay K8644- or Ca2+-induced contractions,[6],able to relax
"CC[C@@H](C(N)=O)N1CCCC1=O [LEV, Levetiracetam, reference compound]",Protection rate (%),[5],100%
